Results collected from several papers.
Target: Calcium/calmodulin-dependent protein kinase type II subunit alpha (CAMK2A, Homo sapiens, UniProt Q9UQM7)

N#Cc1ccc(Nc2ccc3[nH]c(=O)[nH]c3c2)c(Cl)c1
remaining binding (cell-free assay; competition with immobilised ligand; 1 µM): 84%

CS(=O)(=O)CCNCc1ccc(-c2ccc3ncnc(Nc4ccc(OCc5cccc(F)c5)c(Cl)c4)c3c2)o1
remaining signal (cell-free assay; 0.5 µM): 98.6%

CS(=O)(=O)c1cc(C2(NC(=O)c3cncc4c3cnn4-c3ccc(F)cc3)CC2)ccn1
remaining binding (cell-free assay; competition with immobilised ligand; 1 µM): 100%

O=C(Nc1cnn(-c2csc(C(=O)NC3COC3)c2)c1)Nc1ccccc1Cl
remaining activity (enzyme activity; inhibitor; 5 µM): 100%

Cc1ccc(NC(=O)c2ccc(CN3CCN(C)CC3)cc2)cc1Nc1nccc(-c2cccnc2)n1
activity vs control (enzyme activity; inhibitor; 0.5 µM): 100%

CCCS(=O)(=O)Nc1ccc(F)c(C(=O)c2c[nH]c3ncc(-c4ccc(Cl)cc4)cc23)c1F
inhibition (enzyme activity; inhibitor; 1 µM): < 20%

Cn1c2c(c3ccc(Cl)c(Cl)c31)C(C#N)C1(CCCC1)NC2=O (stereo not shown)
ΔTm (thermal stability; DSF; 10 µM): 0.9 °C

COc1cc2ncnc(Nc3ccc(Oc4ccccc4)cc3C)c2cc1OC
inhibition (enzyme activity; inhibitor; 1 µM): -1%

CNC(=O)c1ccc(Nc2ncc(C(F)(F)F)c(NCc3nccnc3N(C)S(C)(=O)=O)n2)cc1
remaining binding (cell-free assay; competition with immobilised ligand; 0.1 µM): 83%

O=C1NC(=O)c2cc(Nc3ccc(F)cc3)c(Nc3ccc(F)cc3)cc21
remaining signal (cell-free assay; inhibitor; 0.5 µM): 103%

Cc1cc(-n2nc(Cc3cc(F)cc(C(F)(F)F)c3)nc2C)ccc1C(N)=O
remaining binding (cell-free assay; competition with immobilised ligand; 1 µM): 99%

Cn1c2c(Cl)c(Cl)ccc2c2cn[nH]c(=O)c21
ΔTm (thermal stability; DSF; 10 µM): 0.8 °C

CN1CCN(c2cnc3c(C4CCN(C(=O)c5ccc(OC(F)(F)F)cc5N)CC4)ncnc3c2)CC1
remaining binding (cell-free assay; competition with immobilised ligand; 1 µM): 69%

CN1CC(Oc2cnc(C#N)cc2-c2ccn3nc(NC(=O)C4CC4)cc3c2)C1
inhibition (enzyme activity; inhibitor; 1 µM): 6%

O=C(Nc1ccc(Oc2ccc(F)cc2)cc1)N1CCc2ncccc2[C@H]1c1ccc(F)cc1
remaining binding (cell-free assay; competition with immobilised ligand; 1 µM): 88%

CC(C)(O)[C@H]1CC[C@H](Nc2ccc3ncc(-c4cccc(C(F)(F)F)c4)n3n2)CC1
remaining activity (enzyme activity; inhibitor; 1 µM): 80.7%

CC(C)(C)c1nc2c(s1)c1nc(N)ncc1c1ccc(NS(=O)(=O)c3c(F)cccc3F)c(F)c12
remaining activity (enzyme activity; inhibitor; radiometric; 1 µM): 80%

C[C@@H]1CN(c2cc(-c3n[nH]c4ccc(OC5(C)CC5)cc34)ncn2)C[C@H](C)O1
remaining binding (cell-free assay; competition with immobilised ligand; 0.1 µM): 100%

C[C@@H]1CCN(C(=O)CC#N)C[C@@H]1N(C)c1ncnc2[nH]ccc12
remaining signal (cell-free assay; inhibitor; 0.5 µM): 99.6%

Cn1c2c(Cl)c(Cl)ccc2c2cc(N)[nH]c(=O)c21
ΔTm (thermal stability; DSF; 10 µM): 0.9 °C

CSc1nc(C)c(-c2ccnc(Nc3ccc(N4CCOCC4)cc3)c2)[nH]1
inhibition (enzyme activity; inhibitor; 10 µM): -5.7%

Cn1c2c(c3ccc(Cl)c(Cl)c31)C(C#N)C1(CCOCC1)NC2=O (stereo not shown)
ΔTm (thermal stability; DSF; 10 µM): 0.9 °C

Cc1sc(C(=O)NC2COC2)cc1-n1cc(NC(=O)Nc2c(F)cccc2Cl)cn1
remaining activity (enzyme activity; inhibitor; 10 µM): 99.7%

O=C1CCc2cc(Nc3cc(OC4CCOCC4)c([N+](=O)[O-])cc3Cl)ccc2N1
remaining binding (cell-free assay; competition with immobilised ligand; 1 µM): 85%

Cc1ccc(C(=O)NCc2ccsc2)cc1C#Cc1cn(C(C)C)c2ncnc(N)c12
activity vs control (enzyme activity; inhibitor; 1 µM): 113%
